High-throughput results: PubChem, Johns Hopkins Ion Channel Center
Rows were chosen to be rich in hits. Some 3.5% of all compounds tested hit in one or more screens of this group.
MrgX1 PAM – human MrgX1 positive allosteric modulation, primary screen | Q96LB2 | MrgX1-HEK293, Fluo-4 calcium flux, FDSS; stronger effect = higher value | B-score at 10 µM | 310,000 tested, 0.63% active | AID 588675;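 active = plate-corrected calcium response at least 3 library SD above typical, normal starting fluorescence, not activating the receptor alone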;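 note: compound read alongside a low EC10 to EC30 dose of BAM8-22 agonist; peak minus trough fluorescence over baseline measured at the second addition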
Target sequence (Q96LB2 whole entry, looked up): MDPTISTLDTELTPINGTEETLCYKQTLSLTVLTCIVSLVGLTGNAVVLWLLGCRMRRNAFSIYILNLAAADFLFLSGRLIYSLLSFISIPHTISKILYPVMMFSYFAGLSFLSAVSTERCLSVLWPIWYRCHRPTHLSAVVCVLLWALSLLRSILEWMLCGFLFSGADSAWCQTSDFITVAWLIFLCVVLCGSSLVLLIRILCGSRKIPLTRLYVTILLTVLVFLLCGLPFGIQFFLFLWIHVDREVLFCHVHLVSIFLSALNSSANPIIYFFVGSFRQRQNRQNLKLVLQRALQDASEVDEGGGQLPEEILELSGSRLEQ
RGS4 block – human RGS4 inhibition | 310,000 tested, 0.45% active | P49798 | B-score at 10 µM | HEK293 M3R/RGS4 inducible, Fluo-4 calcium flux; stronger effect = higher value; triggered by carbachol at its EC20;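 active = B-score, a plate-corrected calcium signal, over three deviations above library mean, with baseline fluorescence within five deviations of library mean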;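 note: RGS4 expression induced by doxycycline in cells with stable M3 receptor; B-score is computed from the integrated fluorescence ratio over baseline after carbachol; higher B-score means a larger calcium signal and so more RGS4 inhibition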
Target sequence (P49798 whole entry, looked up): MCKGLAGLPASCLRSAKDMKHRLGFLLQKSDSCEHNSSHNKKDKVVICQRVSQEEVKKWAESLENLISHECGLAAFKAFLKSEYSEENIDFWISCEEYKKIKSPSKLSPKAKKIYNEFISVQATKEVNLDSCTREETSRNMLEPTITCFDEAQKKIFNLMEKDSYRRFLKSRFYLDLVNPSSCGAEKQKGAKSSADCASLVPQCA
RGS4 act – potentiators or activators of RGS4; HEK293 M3R/inducible RGS4, carbachol calcium flux Fluo4; stronger effect = lower value; B-score at 10 µM; 310,000 tested, 0.92% active;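 active = B-score of the integrated calcium signal more than 4 SD below the library mean, with starting fluorescence not abnormally high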;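 note: negative B-score means reduced calcium response which marks RGS4 activation or potentiation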
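Material: Inducible-RGS4 HEK293 cells carrying M3 receptor; also added: carbachol at ECmax as muscarinic agonist stimulus; incubation: compound preincubation 20 min at room temperature before agonist; signal: Fluo4-AM (2 µM) calcium-flux fluorescence, kinetic read; measure: integrated calcium ratio converted to B score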
MrgX1 antag – antagonists of human MrgX1 receptor | Q96LB2 | B-score at 10 µM | 310,000 tested, 1.3% active | AID 588676 | MRGX1-HEK293 calcium flux, Fluo-4, BAM8-22 antagonism; stronger effect = lower value;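 active = calcium-response B-score plate-corrected more than 3 library SD below zero, starting fluorescence within 5 deviations, no agonist response on first addition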;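 note: peak minus trough fluorescence over baseline after final BAM8-22 challenge near maximal dose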
MrgX1 agonist – agonists of human MrgX1 receptor. 310,000 tested, 0.44% active. B-score at 10 µM. MrgX1-HEK293 cells, Fluo-4 calcium fluorescence, agonist mode; stronger effect = higher value;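 active = calcium response B-score plate-corrected fluorescence ratio at least 3 library SD, with starting fluorescence B-score inside 5 SD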
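times = overnight plating, then 30 min 37 °C plus 30 min room-temperature dye loading | assay system = stable human MrgX1 HEK293 cell line | input = fifteen thousand cells per well | signal = kinetic calcium dye fluorescence, Fluo-4 NW | dosing = compound delivered in addition one of three | read-out = B-scored fluorescence response ratio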
MrgX1 antag conf – reconfirmed antagonist of human MrgX1 receptor signaling; shares compounds with MrgX1 antag; MrgX1-HEK293, BAM8-22 calcium flux, Fluo-4; stronger effect = lower value; remaining BAM8-22 calcium response % of control (stronger effect = lower value), % at 10 µM; 2,300 tested, 19% active;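 active = remaining agonist calcium response no higher than 100% minus 3 SD of agonist-only control wells, with starting fluorescence near control levels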;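 note: agonist BAM8-22 given at a near maximal EC90 to ECmax level; peak minus minimum fluorescence divided by baseline after agonist addition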
HEK293 Ca flux – MrgX1 antagonist counter-screen hit in parental HEK293 cells. shares compounds with MrgX1 antag. Fluo-4 calcium fluorescence, FDSS. fluorescence ratio F(max-min)/F0 at 10 µM. 4,000 tested, 2% active. AID 624111;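 active = duplicate-averaged calcium fluorescence ratio at least three times the standard deviation of buffer wells, a nonspecific response in parental cells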
HEK293 Ca counter – counter-screen for MrgX1 allosteric activators: effect in parental HEK293 cells. 4,000 tested, 0.4% active. parental HEK293 calcium flux, Fluo-4 fluorescence ratio; stronger effect = higher value. fluorescence ratio F(max-min)/F0 at 10 µM. shares compounds with MrgX1 antag;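 active = calcium fluorescence ratio, averaged over duplicates, at least 3 SD of the buffer-well ratio, meaning a nonspecific response in receptor-free cells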;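 note: untransfected parental HEK293 lacking MrgX1 used as counterscreen for MrgX1 allosteric activators; fluorescence change taken during the second addition on a kinetic imager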
HEK293 Ca cntr2 – counter-screen for MrgX1 activators: effect in parental HEK293 cells | fluorescence ratio F(max-min)/F0 at 10 µM | shares compounds with MrgX1 antag | Fluo-4 calcium fluorescence (FDSS); stronger effect = higher value | 4,000 tested, 8.7% active;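 active = calcium fluorescence ratio at least three times the spread of buffer wells, meaning a non-specific response in parental cells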
Active calls of the source: *; i = inactive; / = no result given.

SMILES	MrgX1 PAM	RGS4 block	RGS4 act	MrgX1 antag	MrgX1 agonist	MrgX1 antag conf	HEK293 Ca flux	HEK293 Ca counter	HEK293 Ca cntr2
Cc1ccsc1C(=O)N(Cc1nnc(-c2ccccc2Cl)o1)C1CC1	i	i	i	-5.8*	i	i	i	i	i
Cc1ccc(CN2CCN(C(=O)c3ccncc3)CC2)cc1	i	i	i	-4.7*	i	i	i	i	i
COC(=O)c1ccc(NC(=O)CN2CCN(c3ccccc3)CC2)cc1	i	i	i	-6.7*	i	i	i	i	i
CN(/N=C/c1ccc(-c2ccc([N+](=O)[O-])cc2)o1)c1ccccc1	i	i	i	-11*	i	i	i	i	i
CCOC(=O)c1c(-c2ccc(OC)cc2)oc2cc(Br)c(O)cc12	i	i	i	i	i	/	/	/	/
O=C(Nc1ccc(S(=O)(=O)Nc2ncccn2)cc1)c1ccc2ncsc2c1	i	i	i	-5*	i	73%*	i	i	i
COc1cccc(OC)c1C(=O)N1CCN(Cc2ccccc2C)CC1	i	i	i	-4.6*	i	i	i	i	i
COc1ccc(C(=O)NCCS(=O)(=O)N2CCCC2)cc1	i	i	i	i	i	/	/	/	/
O=S(=O)(NC1CC1)c1ccccc1	i	i	i	i	i	/	/	/	/
COc1ccccc1NC(=O)N1CCC(NC(=O)C(Cc2ccccc2F)NC(C)=O)CC1 (stereo unspecified)	i	i	i	i	i	/	/	/	/
CN(Cc1ccccc1)CC1CCCN(CCc2ccccc2F)C1 (stereo unspecified)	i	i	i	i	i	/	/	/	/
Cc1ccn2c(=O)nc(SCC(=O)Nc3cc(C)on3)nc2c1	i	i	i	i	i	/	/	/	/
Cn1c(SCCN2CCCC2)nnc1C1CCN(S(=O)(=O)c2cccc(F)c2)CC1	i	i	i	i	i	/	/	/	/
COc1cccc(NC(=O)c2ccc3c(O)c(S(=O)(=O)c4ccccc4)c(=O)[nH]c3c2)c1	i	i	i	i	i	/	/	/	/
Cc1oc(-c2cccs2)nc1CN1CCN(CC(C)C)C(CCO)C1 (stereo unspecified)	i	i	i	-4.5*	i	i	i	i	i
Cc1nnc(SC(C)C#N)n1-c1ccccc1 (stereo unspecified)	i	i	i	i	i	/	/	/	/
CCCn1c(CCc2ccccc2)n[nH]c1=S	i	i	i	-7.5*	i	i	i	i	i
CNC(=O)C1CC(=O)N(CCc2ccc(OC)cc2)C(=Nc2ccc(OC)cc2)S1 (stereo unspecified)	i	i	i	i	i	/	/	/	/
CNC(=O)c1c(NC(=O)c2ccc(S(=O)(=O)N3CCCc4ccccc43)cc2)sc2c1CCN(C)C2	i	i	i	-5.5*	i	i	0.66*	i	49*
Cc1cccc(NC(=O)c2cc(S(=O)(=O)N(C)c3ccc(F)cc3)ccc2Cl)n1	i	i	i	i	i	/	/	/	/
O=C(CCSc1ccccc1)NC1CCCC1	i	i	i	-8.8*	i	i	i	i	i
Cc1cc2cc3c(cc2nc1SCc1ccccn1)OCCO3	i	i	i	-6.5*	i	i	i	i	i
CC1CCc2[nH]c3ccc(C(=O)N4CCCC(C(F)(F)F)C4)cc3c2C1 (stereo unspecified)	i	i	i	-4.6*	i	i	i	i	i
Cc1ccc(Nc2nc(NCCO)c3ccccc3n2)cc1C	i	i	i	-6.1*	i	78%*	i	i	i
CCCc1ncc(C(O)c2cccc3ccccc23)n1C (stereo unspecified)	i	i	i	i	i	/	/	/	/
SMILES	MrgX1 PAM	RGS4 block	RGS4 act	MrgX1 antag	MrgX1 agonist	MrgX1 antag conf	HEK293 Ca flux	HEK293 Ca counter	HEK293 Ca cntr2
Cc1nnc(SCC(=O)NC(=O)NC(C)(C)C)s1	i	i	i	-5.6*	i	i	i	i	i
CCc1c(C)sc(NC(=O)Cn2nc(C)c([N+](=O)[O-])c2C)c1C(N)=O	i	i	i	i	i	/	/	/	/
CCN1c2ccc(S(=O)(=O)N3CCOCC3)cc2N(Cc2ccc(OC)cc2)C1C (stereo unspecified)	i	i	i	-4.7*	i	i	i	i	i
COC(=O)C1=C(C)NC(=O)CC1c1ccc(F)c(Br)c1 (stereo unspecified)	i	i	i	-4.6*	i	i	i	i	i
Cc1ccc(Cn2nc(C)c(NC(=O)c3nn(C)cc3Cl)c2C)cc1	i	i	i	-10*	i	i	i	i	i
COc1ccc(NS(=O)(=O)c2cc(-c3cnc(C4CC4)o3)ccc2C)cc1	i	i	i	i	i	/	/	/	/
O=C(c1ccc(CNS(=O)(=O)c2cccc(Cl)c2)cc1)N1CCCCC1	i	i	i	i	i	/	/	/	/
O=C(CCl)N(c1ccccc1)c1ccccc1	/	i	i	/	/	/	/	/	/
CSc1ccc(C(=O)C2CCCN(C(=O)Cc3nonc3C)C2)cc1 (stereo unspecified)	i	i	i	i	i	/	/	/	/
CC(=O)c1ccc(S(=O)(=O)Nc2ccc(C(=O)NCC(c3cccs3)N3CCOCC3)cc2)cc1 (stereo unspecified)	i	i	i	i	i	/	/	/	/
COc1ccccc1N1N=C(c2ccc([N+](=O)[O-])cc2)CC1c1ccccc1 (stereo unspecified)	i	i	i	-15*	i	i	0.69*	i	i
Cc1ccc(S(=O)(=O)CCc2nc3ccccc3[nH]2)cc1C	i	i	i	-4.7*	i	i	i	i	i
CCNc1nc(NCC)n2c(SCC(=O)Nc3ccccc3Cl)nnc2n1	i	i	i	-8.6*	i	i	i	i	i
